Measurements published in EPA's CvTdb concentration-time database.

Legend:
[1] = system: rat; assay: concentration in blood after dosing; negative times count back from the end of exposure; settings: inhalation
[2] = system: rat; assay: concentration in blood after dosing; settings: dosed: toluene, 3000 ppm, dermal, duration: 4 hr, male, F344
[3] = system: rat; assay: concentration in blood after dosing; settings: dosed: toluene, 3000 ppm, dermal, duration: 4 hr, male, F344; remark: listed apart in the source
[4] = system: human; assay: concentration in blood after dosing; settings: dosed: toluene, 100 ppm, dermal, duration: 30 min, person
In short: (§1)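 Points were largely digitised from plot screenshots with WebPlotDigitizer or otherwise copied from tables, and they remain in the units each source reported. They come from published in vivo toxicokinetic studies and two structured collections. Sampling and analytical methods follow each source and were often not reported.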

[5] = system: rat; assay: concentration in blood after dosing; settings: dosed: toluene, 3000 ppm, dermal, duration: 4 hr, male, F344; remark: listed apart in the source
[6] = system: rat; assay: concentration in blood after dosing; settings: dosed: toluene, 3000 ppm, dermal, duration: 4 hr, male, F344; remark: listed apart in the source
[7] = system: rat; assay: concentration in blood after dosing; settings: dosed: toluene, 3000 ppm, dermal, duration: 4 hr, male, F344; remark: listed apart in the source
[8] = system: rat; assay: concentration in blood after dosing; settings: dosed: toluene, 3000 ppm, dermal, duration: 4 hr, male, F344; remark: listed apart in the source
[9] = system: human; assay: concentration in Capillary Blood after dosing; settings: dosed: toluene, 200 mg/m^3, inhalation, duration: 2 hr, male
In short: as §1

[10] = system: human; assay: concentration in expired air after dosing; negative times count back from the end of exposure; settings: dosed: vinyl chloride, 2.5 ppm, inhalation
In short: as §1

CC(C)O [isopropanol]
[1], dosed: isopropanol, duration: 360 min
Settings	concentration in blood [ng/mL]
0.3018 h, 476 ppm	26000
0.31 h, 4960 ppm	738000
0.5307 h, 476 ppm	18300
0.5409 h, 4960 ppm	647000
1.039 h, 476 ppm	12200
1.102 h, 4960 ppm	552000
1.98 h, 476 ppm	6110
2.098 h, 4960 ppm	367000
3.047 h, 476 ppm	6110
3.117 h, 4960 ppm	240000
5.995 h, 476 ppm	1530
6.019 h, 4960 ppm	67200
12.07 h, 4960 ppm	12200
98 s, 4960 ppm	871000

concentration in blood [ng/mL], [1], dosed: isopropanol, duration: 360 min, during exposure
Settings	-195 s	-5.546 h	-5.517 h	-5.06 h	-4.913 h	-3.002 h	-2.938 h
476 ppm	32100	–	7640	12200	–	21400	–
4960 ppm	–	141000	–	–	241000	–	544000

Cc1ccccc1 [toluene]
Settings	concentration in Capillary Blood [nM]	concentration in blood
[2], 0.5 h	–	2160 ng/mL
[2], 1 h	–	3520 ng/mL
[2], 2 h	–	5470 ng/mL
[2], 3 h	–	4800 ng/mL
[2], 4 h	–	7390 ng/mL
[3], 0.5 h	–	1830 ng/mL
[3], 1 h	–	3670 ng/mL
[3], 2 h	–	5070 ng/mL
[3], 3 h	–	5760 ng/mL
[3], 4 h	–	7030 ng/mL
[4], 0.2477 h	–	510 nM
[4], 0.499 h	–	1720 nM
[4], 0.7454 h	–	1620 nM
[4], 0.9948 h	–	1210 nM
[4], 1.5 h	–	941 nM
[4], 2.49 h	–	655 nM
[4], 3.495 h	–	453 nM
[5], 0.5 h	–	4530 ng/mL
[5], 1 h	–	5230 ng/mL
[5], 2 h	–	5470 ng/mL
[5], 3 h	–	6610 ng/mL
[5], 4 h	–	6640 ng/mL
[6], 0.5 h	–	1230 ng/mL
[6], 1 h	–	2720 ng/mL
[6], 2 h	–	4560 ng/mL
[6], 3 h	–	5160 ng/mL
[6], 4 h	–	5840 ng/mL
[7], 0.5 h	–	2910 ng/mL
[7], 1 h	–	5540 ng/mL
[7], 2 h	–	6830 ng/mL
[7], 3 h	–	8230 ng/mL
[7], 4 h	–	8240 ng/mL
[8], 0.5 h	–	4120 ng/mL
[8], 1 h	–	1330 ng/mL
[8], 2 h	–	8440 ng/mL
[8], 3 h	–	10100 ng/mL
[8], 4 h	–	12100 ng/mL
[9], 0.1631 h	5870	–
[9], 0.2703 h	6730	–
[9], 0.5028 h	8250	–
[9], 0.7659 h	9110	–
[9], 1.003 h	9630	–
[9], 1.104 h	9000	–
[9], 1.493 h	10300	–
[9], 1.737 h	10300	–
[9], 1.969 h	10400	–
[9], 2.075 h	4980	–
[9], 2.15 h	4310	–
[9], 2.236 h	4010	–
[9], 2.514 h	3210	–
[9], 3.028 h	1540	–
[9], 3.361 h	1330	–
[9], 3.69 h	1220	–
[9], 4.023 h	1050	–
[9], 4.349 h	959	–
[9], 4.444 h	711	–
[9], 4.673 h	867	–
[9], 5.349 h	763	–
[9], 5.678 h	671	–
[9], 5.993 h	632	–
[9], 334 s	4060	–

[1], dosed: toluene, 100 ppm, duration: 2 hr, male, Wistar
Settings	concentration in blood [nM]
0.996 h	2600
2.004 h	1520

[1], dosed: toluene, 100 ppm, duration: 2 hr, male, Wistar, during exposure
Settings	concentration in blood [nM]
-20 s	8210
-1.759 h	5580
-1.503 h	6410
-1.005 h	6950
-0.5053 h	9060

C=CCl [vinyl chloride]
concentration in expired air [ppm], [10]
Settings	duration: 0.25 hr	duration: 0.5 hr
2 s	1.88	–
4 min	0.0581	–
31 s	0.564	–
60 s	–	0.375
64 s	0.271	–
121 s	0.13	0.217
179 s	–	0.198
180 s	0.118	–
237 s	–	0.156
298 s	–	0.145
299 s	0.0432	–

concentration in expired air [ppm], [10], during exposure
Settings	duration: 0.25 hr	duration: 0.5 hr
-299 s	1.81	–
-298 s	–	1.63
-241 s	–	1.74
-238 s	1.84	–
-180 s	1.88	–
-122 s	–	1.77
-119 s	1.84	–
-61 s	–	1.7
-59 s	1.96	–
-11 min	1.68	1.81
-8 min	1.64	–
-7 min	–	1.7
-3 min	–	1.79
-0.4831 h	–	1.29
-0.4663 h	–	1.4
-0.4502 h	–	1.63
-0.4157 h	–	1.7
-0.3827 h	–	1.77
-0.3489 h	–	1.79
-0.316 h	–	1.77
-0.2823 h	–	1.86
-0.2493 h	–	1.45
-0.2413 h	0.701	–
-0.2343 h	1.27	–
-0.224 h	1.59	–
-0.2163 h	–	1.86
-0.2158 h	1.57	–
-0.2001 h	1.62	–
-0.1659 h	1.79	–
-0.1496 h	–	1.7
-0.1491 h	1.72	–
-0.1161 h	1.84	–
-0.1003 h	1.79	–
-0 s	–	1.57
